We go through 22 molecules from ChEMBL document CHEMBL1641380, “Novel tetrahydropyrido[3,2-c]pyrroles as 5-HT(7) antagonists” (Bioorg Med Chem Lett, 2011).

Calls of active or inactive are those of the source. The calls are words filed in the database; no cut-off is given here.

In series [1] the target is 5-hydroxytryptamine receptor 7 (Rattus norvegicus, UniProt P32305). Nature of the series: Displacement of [3H]5-CT from rat recombinant 5HT7 receptor expressed in HEK293 cells after 60 mins. It counts as cell-based. Put shortly: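 Membranes from HEK-293 cells stably expressing rat 5-HT7 incubated 60 min at room temperature with 1 nM [3H]5-CT and increasing test compound; rapid filtration, radioactivity counted. IC50 from nonlinear sigmoidal fits, Ki by Cheng-Prusoff. Means of three experiments in triplicate, SEM; final DMSO ≤0.4%.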
Sequence of 5-hydroxytryptamine receptor 7 (Rattus norvegicus, UniProt P32305) (P32305 whole entry): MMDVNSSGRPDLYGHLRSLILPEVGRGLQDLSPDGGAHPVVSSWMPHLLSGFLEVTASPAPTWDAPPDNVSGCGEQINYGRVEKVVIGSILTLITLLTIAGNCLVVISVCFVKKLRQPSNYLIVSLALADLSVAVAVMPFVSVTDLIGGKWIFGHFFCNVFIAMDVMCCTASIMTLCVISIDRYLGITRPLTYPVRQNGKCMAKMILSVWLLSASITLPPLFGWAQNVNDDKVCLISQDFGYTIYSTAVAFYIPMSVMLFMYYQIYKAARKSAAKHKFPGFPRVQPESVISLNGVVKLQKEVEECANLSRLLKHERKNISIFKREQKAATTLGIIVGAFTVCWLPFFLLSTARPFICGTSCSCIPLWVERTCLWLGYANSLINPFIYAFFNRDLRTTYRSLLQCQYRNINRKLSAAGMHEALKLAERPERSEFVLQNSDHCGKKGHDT

Series [2] has as its target 5-hydroxytryptamine receptor 7 (Rattus norvegicus) (UniProt P32305). Description: Antagonist activity at rat recombinant 5HT7 receptor expressed in HEK293 cells assessed as decrease of 5-CT-induced increase of cAMP level after 20 mins by competitive immunoassay. (Cyclic AMP is a second messenger, typically raised through Gs and lowered through Gi signalling.)
In series [3] the target is 5-hydroxytryptamine receptor 7 (Homo sapiens, UniProt P34969). Description: Binding affinity to 5HT7 receptor.
Sequence of 5-hydroxytryptamine receptor 7 (Homo sapiens, UniProt P34969) (P34969 whole entry): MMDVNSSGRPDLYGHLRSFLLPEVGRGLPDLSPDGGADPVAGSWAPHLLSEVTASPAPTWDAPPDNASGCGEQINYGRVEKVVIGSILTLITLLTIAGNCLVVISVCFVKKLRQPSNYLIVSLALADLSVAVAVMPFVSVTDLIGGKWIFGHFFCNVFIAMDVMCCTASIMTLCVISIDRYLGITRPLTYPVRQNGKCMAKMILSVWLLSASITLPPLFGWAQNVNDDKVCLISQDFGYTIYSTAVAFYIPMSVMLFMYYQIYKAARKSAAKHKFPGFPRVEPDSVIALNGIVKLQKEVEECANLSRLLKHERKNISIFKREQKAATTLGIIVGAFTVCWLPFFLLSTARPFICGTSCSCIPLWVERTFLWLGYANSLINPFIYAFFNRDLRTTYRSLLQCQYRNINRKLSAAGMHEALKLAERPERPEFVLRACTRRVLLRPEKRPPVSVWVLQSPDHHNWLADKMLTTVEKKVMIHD
For the next series, the system named is Rattus norvegicus. Description: Inhibition of 5-CT-induced hypothermia in rat at 10 mg/kg, ip. It counts as functional, organism-based. More on the design: dose 10 mg/kg. Put shortly: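 Conscious rats given test compound intraperitoneally at 10 mg/kg; antagonism of hypothermia induced by the 5-HT7 agonist 5-CT assessed.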
Series [4] in a line: Drug level in rat brain at 10 mg/kg, ip after 1 hr. Set-up: dose 10 mg/kg, route intraperitoneal. The series is classed as ADME, organism-based. Particulars: read-out: Drug uptake. The method in brief:
(§1)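 Rats dosed 10 mg/kg intraperitoneally; brain and plasma compound concentrations measured 1 h after dosing.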

Series [5] in a line: Binding affinity to adrenergic alpha1 receptor.
Series [6] can be described thus: Drug level in rat plasma at 10 mg/kg, ip after 1 hr. It counts as ADME, organism-based. Set-up: dose 10 mg/kg, route intraperitoneal. The settings on record: read-out: Drug uptake. The method in brief: as §1

Sequence of 5-hydroxytryptamine receptor 7 (Rattus norvegicus) (P32305 whole entry): as the sequence (P32305 whole entry) above

Take `COc1ccc(-c2cn(Cc3ccccc3)c3c2CNCC3)cc1`: the Ki in series [1] was determined as 290 nM.
As to `c1ccc(Cn2cc(-c3ccccc3)c3c2CCNC3)cc1`, in series [2], the pKb worked out at 6.7. Moreover, the Ki in series [1] stood at 220 nM.
`Clc1ccc(-c2cn(Cc3ccccc3)c3c2CNCC3)c(Cl)c1`: the Ki in series [1] turned out to be 2070 nM.
In the case of `CC(C)N1CCc2c(c(-c3ccc(Cl)cc3)cn2Cc2ccccc2)C1`, the Ki in series [1] is 370 nM.
In series [3], `Clc1ccc(-c2nn(Cc3ccccc3)c3c2CNCC3)cc1` showed a Ki of 14 nM.
As for `Fc1ccc(-c2cn(Cc3ccccc3)c3c2CNCC3)cc1`, in series [1], the Ki is 45 nM.
For the molecule `O=[N+]([O-])c1ccc(-c2cn(Cc3ccccc3)c3c2CNCC3)cc1`, in series [1], the Ki is 450 nM.
Regarding `Clc1ccc(-c2cn(Cc3ccccc3)c3c2CNCC3)cc1Cl`, in series [1], the Ki came to 4470 nM.
`Clc1ccc(-c2cn(Cc3ccccc3)c3c2CNCC3)cc1`: the pKb in series [2] worked out at 7.2. The Ki in series [1] was 107 nM.
In the case of `Cc1ccc(-c2cn(Cc3ccccc3)c3c2CNCC3)cc1`, the result with Rattus norvegicus was Active. The concentration at 1 h in series [4] is 27 µM; in series [6] it was 3 µM. Moreover, the pKb in series [2] is 7.6. In series [5], this molecule showed an Activity of 5 nM. The Ki in series [1] came out at 35 nM.
Consider `FC(F)(F)c1ccc(-c2cn(Cc3ccccc3)c3c2CNCC3)cc1`, for which the Ki in series [1] worked out at 167 nM.
On the same count and under the same terms, with `Fc1cccc(-c2cn(Cc3ccccc3)c3c2CNCC3)c1` the figure was 2730 nM; with `Clc1ccc(-c2cn(Cc3cccc(Cl)c3)c3c2CNCC3)cc1`, 533 nM.
The same measure, in the same setting: with `Clc1ccc(Cn2cc(-c3ccccc3)c3c2CCNC3)cc1` the figure was 753 nM; with `CCN1CCc2c(c(-c3ccc(Cl)cc3)cn2Cc2ccccc2)C1`, 250 nM; with `FC(F)(F)Oc1ccc(-c2cn(Cc3ccccc3)c3c2CNCC3)cc1`, 10000 nM.
Same read-out and setting: the result for `Clc1cccc(-c2cn(Cc3ccccc3)c3c2CNCC3)c1` reads 10000 nM.
On to `CC(C)(C)c1ccc(-c2cn(Cc3ccccc3)c3c2CNCC3)cc1`, for which, in series [1], the Ki stood at 10000 nM.
The same measure, in the same setting: with `Clc1ccccc1Cn1cc(-c2ccccc2)c2c1CCNC2` the figure was 2290 nM; with `Oc1ccc(-c2cn(Cc3ccccc3)c3c2CNCC3)cc1`, 10000 nM; with `Clc1cccc(Cn2cc(-c3ccccc3)c3c2CCNC3)c1`, 6600 nM.
Regarding `CN1CCc2c(c(-c3ccc(Cl)cc3)cn2Cc2ccccc2)C1`, the Ki in series [1] came out at 36 nM.

As a reminder, the Ki is the equilibrium dissociation constant of an inhibitor or competing ligand from its target. What is called pKb is the Kb on a negative log10 scale, so that one unit is a factor of ten.
